From ChEMBL document CHEMBL1671857, “Inducible resistance of fish bacterial pathogens to the antimicrobial peptide cecropin B” (2008)
Active and inactive are the calls of the source. The rule behind the calls is not given here.

What was measured:
Vibrio anguillarum 775 [1] = assay: Antimicrobial activity against Vibrio anguillarum 775 assessed as increase in bacterial survival at 100 ug/ml by broth culture growth inhibition assay; assay type: functional
Method in brief: (§1)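 Broth growth-inhibition assay in tryptic soy broth (1% NaCl for vibrios) at 25°C, 200 rpm. Cultures started at 1 × 10^7 CFU/ml and were mixed 1:1 with cecropin B-containing medium. OD570 was read every 4 h for 16 h. Fractional survival is the area under the growth curve (Simpson's rule) relative to the untreated control.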

Vibrio vulnificus [2] = assay: Antimicrobial activity against Vibrio vulnificus assessed as increase in bacterial survival at 100 ug/ml by broth culture growth inhibition assay; assay type: functional, organism-based; method in brief: as §1
Yersinia ruckeri [3] = assay: Antimicrobial activity against Yersinia ruckeri assessed as increase in bacterial survival at 100 ug/ml by broth culture growth inhibition assay; assay type: functional; method in brief: as §1
[4] = Antimicrobial activity against Vibrio anguillarum 775; assay type: functional
Method in brief: (§2)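 Exponential-phase cultures (overnight broth diluted 1:1,000) in tryptic soy broth, with 1% NaCl added for vibrios, at 25°C. Cultures at 1 × 10^7 CFU/ml were mixed with an equal volume of medium containing cecropin B and shaken at 200 rpm. OD570 was read every 4 h over 16 h. Growth-curve area (Simpson's rule) was divided by the drug-free control to give a fractional area. MIC is the x-intercept of the trend line of fractional area versus concentration. Mean ± SD of three experiments, each in triplicate.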

Vibrio vulnificus [5] = assay: Antimicrobial activity against Vibrio vulnificus; assay type: functional; method in brief: as §2
Yersinia ruckeri [6] = assay: Antimicrobial activity against Yersinia ruckeri; assay type: functional; method in brief: as §2
Pseudomonas fluorescens [7] = assay: Antimicrobial activity against Pseudomonas fluorescens; assay type: functional; method in brief: as §2
[8] = Antimicrobial activity against Vibrio anguillarum 775 selected after 120 ug/ml of drug exposure; assay type: functional
Method in brief: (§3)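 Bacteria were grown 16 h in broth with cecropin B at a concentration chosen empirically to allow growth to mid-log (OD600 ~0.4). Cultures were then diluted to 1 × 10^7 CFU/ml and the MIC was determined by the 16-h OD570 growth-curve area method. Mean ± SD of three experiments, each in triplicate.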

Vibrio vulnificus [9] = assay: Antimicrobial activity against Vibrio vulnificus selected after 70 ug/ml of drug exposure; assay type: functional; method in brief: as §3
Pseudomonas fluorescens [10] = assay: Antimicrobial activity against Pseudomonas fluorescens selected after 20 ug/ml of drug exposure; assay type: functional; method in brief: as §3
CHSE-214 [11] = assay: Antimicrobial activity against compound-exposed Vibrio anguillarum 775 infected in CHSE-214 cells assessed as increase in adhesion to cells at 120 ug/ml after 30 mins relative to control; assay type: functional, cell-based
Method in brief: (§4)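 CHSE-214 cells (CO2-independent medium, 10% FBS, 20°C, no antibiotics) at 80% confluence were incubated with mid-log V. anguillarum (unexposed or cecropin B-exposed) at an MOI of 100 for 0–90 min at ~22°C. Monolayers were washed twice in PBS and lysed with 1% Triton X-100, and lysates were plated. Adherent bacteria were counted per CHSE-214 cell.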

CHSE-214 [12] = assay: Antimicrobial activity against compound-exposed Vibrio anguillarum 775 infected in CHSE-214 cells assessed as increase in adhesion to cells at 120 ug/ml after 60 mins relative to control; assay type: functional, cell-based; method in brief: as §4
CHSE-214 [13] = assay: Antimicrobial activity against compound-exposed Vibrio anguillarum 775 infected in CHSE-214 cells assessed as increase in adhesion to cells at 120 ug/ml after 90 mins relative to control; assay type: functional, cell-based; method in brief: as §4
Vibrio anguillarum 775 [14] = assay: Antimicrobial activity against Vibrio anguillarum 775 infected in medaka fish assessed as mortality at 120 ug/ml by immersion challenge assay; assay type: functional
Method in brief: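 Groups of 20 medaka, 7–8 months old, were immersed 90 min in PBS (pH 7.3, 1.0% NaCl) containing 1 × 10^5 CFU/ml V. anguillarum, either unexposed or pre-exposed to 120 μg/ml cecropin B. Cumulative mortality was recorded over 14 days. Three separate experiments, mean ± SD.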

Yersinia ruckeri [15] = assay: Antimicrobial activity against Yersinia ruckeri assessed as appearance of ridges on outer surface of the bacterial cell at 90 ug/ml by SEM; assay type: functional
Method in brief: (§5)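 Exponential-phase broth cultures, with or without prior cecropin B exposure, were adhered 10 min at room temperature to poly-L-lysine-coated chips. Chips were fixed in 2% glutaraldehyde in cacodylate buffer for 30 min, then in 1% osmium tetroxide overnight. Samples were dehydrated through an ethanol series, critical-point dried, gold sputter-coated and examined by scanning electron microscopy.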

Vibrio vulnificus [16] = assay: Antimicrobial activity against Vibrio vulnificus assessed as reduced cell size at 70 ug/ml by SEM; assay type: functional, organism-based; method in brief: as §5
Vibrio vulnificus [17] = assay: Antimicrobial activity against Vibrio vulnificus assessed as loss of flagella at 70 ug/ml by SEM; assay type: functional, organism-based; method in brief: as §5
Vibrio vulnificus [18] = assay: Antimicrobial activity against Vibrio vulnificus assessed as appearance of rugose membrane shape at 70 ug/ml by SEM; assay type: functional, organism-based; method in brief: as §5
Vibrio anguillarum 775 [19] = assay: Antimicrobial activity against Vibrio anguillarum 775 assessed as reduction in extracellular product secreted by cells at 120 ug/ml; assay type: functional; method in brief: as §5
[20] = Antimicrobial activity against Vibrio anguillarum 775 selected after passage with 120 ug/ml of compound; assay type: functional

## H-KWKVFKKIEKMGRNIRNGIVKAGPAIAVLGEAKAL-NH2 [CECROPIN B]
Vibrio anguillarum 775 [1]
  Activity: inactive
Vibrio vulnificus [2]
  Activity: inactive
Yersinia ruckeri [3]
  Activity: inactive
[4]
  MIC: 147 µg/mL
Vibrio vulnificus [5]
  MIC: 85 µg/mL
Yersinia ruckeri [6]
  MIC: 100 µg/mL
Pseudomonas fluorescens [7]
  MIC: 25 µg/mL
[8]
  MIC: 209 µg/mL
Vibrio vulnificus [9]
  MIC: 136 µg/mL
Pseudomonas fluorescens [10]
  MIC: 24 µg/mL
CHSE-214 [11]
  Activity: inactive
CHSE-214 [12]
  Activity: inactive
CHSE-214 [13]
  Activity: inactive
Vibrio anguillarum 775 [14]
  Activity: inactive
Yersinia ruckeri [15]
  Activity: inactive
Vibrio vulnificus [16]
  Activity: inactive
Vibrio vulnificus [17]
  Activity: inactive
Vibrio vulnificus [18]
  Activity: inactive
Vibrio anguillarum 775 [19]
  Activity: inactive
[20]
  MIC: 142 µg/mL
